Compounds with a hit are over-represented: about 3.5% of the library has one in this group of screens.
RGS4 pot: RGS4 potentiators or activators, primary screen, cell-based, HEK293 M3R inducible RGS4, calcium flux; carbachol calcium flux Fluo4; hits give low values; B-score at 10 µM; hit rate 0.92% among 310,000; AID 463111, 2010;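 active = B-score of the integrated calcium signal more than 4 SD below the library mean, with starting fluorescence not abnormally high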;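 also: negative B-score means reduced calcium response which marks RGS4 activation or potentiation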
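Material: Inducible-RGS4 HEK293 cells carrying M3 receptor; also added: carbachol at ECmax as muscarinic agonist stimulus; incubation: compound preincubation 20 min at room temperature before agonist; signal: Fluo4-AM (2 µM) calcium-flux fluorescence, kinetic read; measure: integrated calcium ratio converted to B score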
MrgX1 antagonist: antagonists of human MrgX1 receptor, primary screen, HEK293 cells, Fluo-4 calcium flux; Mas-related G-protein coupled receptor member X1 (Homo sapiens), Q96LB2; hit rate 1.3% among 310,000; B-score at 10 µM; BAM8-22 antagonism; hits give low values;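 active = calcium-response B-score plate-corrected more than 3 library SD below zero, starting fluorescence within 5 deviations, no agonist response on first addition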;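 also: peak minus trough fluorescence over baseline after final BAM8-22 challenge near maximal dose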
MrgX1 ag: agonists of human MrgX1 receptor, primary screen, HEK293 cells, Fluo-4 calcium flux; Mas-related G-protein coupled receptor member X1 (Homo sapiens), Q96LB2; B-score at 10 µM; AID 588627, 2011; Fluo-4 calcium fluorescence, agonist mode; hits give high values; hit rate 0.44% among 310,000;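 active = calcium response B-score plate-corrected fluorescence ratio at least 3 library SD, with starting fluorescence B-score inside 5 SD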
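Material: MrgX1-expressing HEK293 cells / Dosing: compound as first of three additions / Incubation: overnight seeding, then 1 h dark dye loading / Signal: Fluo-4 NW calcium fluorescence / Evaluation: B-scored fluorescence response ratio / Benchmarks: positive and negative control wells on each plate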
MrgX1 allo act: positive allosteric modulators of MrgX1, primary screen, HEK293 cells, Fluo-4 calcium flux | Mas-related G-protein coupled receptor member X1 (Homo sapiens), Q96LB2 | FDSS; hits give high values | B-score at 10 µM | hit rate 0.63% among 310,000 | AID 588675, 2011;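 active = plate-corrected calcium response at least 3 library SD above typical, normal starting fluorescence, not activating the receptor alone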;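 also: compound read alongside a low EC10 to EC30 dose of BAM8-22 agonist; peak minus trough fluorescence over baseline measured at the second addition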
RGS4 inh: RGS4 inhibitors, primary screen, cell-based, HEK293 M3R inducible RGS4, calcium flux; Fluo-4 calcium flux; hits give high values; triggered by carbachol at its EC20; B-score at 10 µM; hit rate 0.45% among 310,000; Regulator of G-protein signaling 4 (Homo sapiens), P49798;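 active = B-score, a plate-corrected calcium signal, over three deviations above library mean, with baseline fluorescence within five deviations of library mean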;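 also: RGS4 expression induced by doxycycline in cells with stable M3 receptor; B-score is computed from the integrated fluorescence ratio over baseline after carbachol; higher B-score means a larger calcium signal and so more RGS4 inhibition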
Target sequence (P49798 whole entry, looked up): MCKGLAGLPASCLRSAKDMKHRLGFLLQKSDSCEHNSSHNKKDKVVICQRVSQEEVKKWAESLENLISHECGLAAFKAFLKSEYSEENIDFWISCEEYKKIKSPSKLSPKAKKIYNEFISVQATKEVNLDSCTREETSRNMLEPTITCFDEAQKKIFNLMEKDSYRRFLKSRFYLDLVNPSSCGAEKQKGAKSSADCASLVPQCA
RGS4 act valid: reduced carbachol calcium response, RGS4-induced M3R cells, confirmation, RGS4 activator project, cell-based, HEK293 M3R/RGS4 inducible, calcium flux, duplicate; AID 602282, 2012; hit rate 89% among 1,100; shares compounds with RGS4 pot; inhibition, % at 10 µM; carbachol calcium flux Fluo4;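 active = inhibition above 3 SD of the buffer control wells, cut at about 41% in these data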;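 also: signal is the integrated peak-minus-minimum Fluo4 fluorescence over baseline ratio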
M3R Ca counter: RGS4 activator counter-screen hit in non-induced cells | shares compounds with RGS4 pot | HEK293 M3R non-induced RGS4, Fluo4 calcium flux; after carbachol challenge at its EC90 | inhibition, % at 10 µM | hit rate 82% among 1,100;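 active = inhibition exceeding 3 SD of buffer-only control wells, cut at about 26% in these data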;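 also: percent drop in integrated peak-minus-baseline over baseline Fluo4 ratio after carbachol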
Starred values were filed as active, the others as inactive; i = inactive; . = no result shown.

SMILES	RGS4 pot	MrgX1 antagonist	MrgX1 ag	MrgX1 allo act	RGS4 inh	RGS4 act valid	M3R Ca counter
O=C(NCC1CCCO1)c1csc2c1CCCCC2 (stereo unspecified)	-9.13*	i	i	i	i	0.0	0.0
Cc1ccccc1-c1cc(C(=O)O)nn1CC1CC(c2cccc([N+](=O)[O-])c2)=NO1 (stereo unspecified)	.	i	i	i	.	.	.
CC1CCCN(CCCCOc2cccc(Br)c2)C1 (stereo unspecified)	-7.55*	i	i	i	i	91.5*	63.8*
COc1ccc(CN2CCCC(C(=O)c3ccc4c(c3)OCO4)C2)c(F)c1 (stereo unspecified)	-8.33*	i	i	i	i	91.0*	80.8*
CC(C)CNC(=O)c1ccccc1NC(=O)c1ccccc1N(C)S(=O)(=O)c1ccccc1	i	i	i	i	i	.	.
NC(=O)C(=O)NN=C1C2CC3CC(C2)CC1C3	i	i	i	i	i	.	.
CN(Cc1nc(-c2ccc3c(c2)OCO3)no1)CC1(N2CCOCC2)CCCCC1	i	i	i	i	i	.	.
CN1CCC(C2(O)c3ccccc3CCc3ccccc32)CC1	-9.99*	i	i	i	i	62.0*	83.8*
CC(=O)N1N=C(c2ccc(C)cc2)OC1c1cccnc1 (stereo unspecified)	i	i	i	i	i	.	.
O=C(CSc1ccc(Cl)cc1)Nc1cc(-c2nc3ncccc3o2)ccc1Cl	i	i	i	i	i	.	.
O=C(CCS(=O)(=O)Cc1ccccc1)Nc1nc2c(s1)CCCC2	-10.6*	i	i	i	i	0.0	0.0
O=C(NCc1ccc(Cl)cc1)C1CCCN(c2cnccn2)C1 (stereo unspecified)	i	i	i	i	i	.	.
COc1ccc(-n2ncc3c(=O)n(CC(=O)Nc4ccc5c(c4)OCCO5)cnc32)cc1	i	i	i	i	i	.	.
COC(=O)Cn1cc([N+](=O)[O-])nc1C	i	i	i	i	i	.	.
Cn1c(SCC(=O)N2CCCCCC2)nc2c(c1=O)SCC2	i	i	i	i	i	.	.
COc1ccc(OC)c(-c2csc(N(Cc3ccco3)C(=O)c3cccs3)n2)c1	i	i	i	i	i	.	.
COc1cccc(C(=O)C2CCCN(Cc3cccc(-n4nc(C)cc4C)c3)C2)c1 (stereo unspecified)	-9.79*	i	i	i	i	93.0*	75.3*
Cn1ccnc1C1CCCCN1Cc1nc(-c2ccc3c(c2)OCO3)no1 (stereo unspecified)	-7.75*	i	i	i	i	86.0*	62.3*
CC1CCN(CCCCOc2ccc(F)cc2)CC1	i	i	i	i	i	.	.
CCOC(=O)c1c(NC(C)=O)sc2c(OCCN(CC)CC)c(Br)ccc12	-10.4*	i	i	i	i	90.0*	38.8*
COc1ccc(CCC(C)NC2C3CC4CC(C3)CC2C4)cc1 (stereo unspecified)	-8.8*	.	.	.	i	92.5*	87.3*
Cc1cc2c(cc1C)NC(c1c(C)n(C)n(-c3ccccc3)c1=O)C1=C(CC(C)(C)CC1=O)N2 (stereo unspecified)	-10.9*	i	i	i	i	71.0*	62.3*
O=C(NNc1cc(Cl)ccc1Cl)C1CCC1	i	i	i	i	i	.	.
CCOC(=O)C1=C(C)N2C(=C(C#N)[C@@H]1c1ccc(C(=O)OC)cc1)SC[C@@]2(O)C(C)(C)C	-9.09*	i	i	i	i	59.0*	0.0
Cc1ccc(CNCCC2=CCCCC2)cc1	i	i	i	i	i	.	.
CC1=C(C(=O)OCC2CCCO2)C(c2ccccc2)C2=C(CC(C)(C)CC2=O)N1 (stereo unspecified)	-8.25*	i	i	i	i	0.0	0.0
CCOc1cccc(OCCCCN2CCCCC2)c1	-7.87*	i	i	i	i	80.5*	37.3*

Screening results as filed in PubChem BioAssay.
